Assay results taken from ChEMBL document CHEMBL1140435, “Synthesis and evaluation of cyclic secondary amine substituted phenyl and benzyl nitrofuranyl amides as novel antituberculosis agents” (J Med Chem, 2005).
Converted amounts (≈) assume the structure as drawn.

Columns and labels:
[1] = system: Mus musculus; test: Maximum concentration in female C57BL/6 mice administered with 300 mg/kg, po; type: ADME, organism-based; design: dose 300 mg/kg, route oral; conditions: in vivo
How it was run: (§1)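 8–10 week old female C57BL/6 mice given one oral gavage dose, generally 300 mg/kg, below the maximum tolerated dose; HCl salts where possible. Tail-vein bleeds were taken from 3 mice at 20 min, 2, 4 and 8 h, and the serum was collected. Tmax and half-life were read off the concentration–time curve.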

[2] = Oral bioavailability in female C57BL/6 mice administered with 300 mg/kg, po; type: ADME, organism-based; conditions: C57BL/6, mouse, in vivo
How it was run: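 Graded Low (BF 1–20), Medium (21–80) or High (>80). Serum was serially diluted with naive mouse serum and added to H37Rv at 10^4 CFU/well, then incubated at 35 °C. Wells scored positive if OD600 was <50% of the untreated control.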

[3] = system: Mycobacterium tuberculosis; test: Viable number of Mycobacterium tuberculosis colonies in lungs of infected mice after 9 days of administration of 300 mg/kg; type: functional, Lung
How it was run: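 GKO mice infected by low-dose aerosol delivering ~50 bacilli to the lungs. Treatment began 18 days post-infection: 9 daily doses at 300 mg/kg. At day 27 post-infection, lung homogenates were serially diluted onto 7H11 agar and incubated at 37 °C in ambient air for 4 weeks. Result given as Log10 CFU ± SEM and Log10 reduction versus untreated controls.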

[4] = system: Mycobacterium tuberculosis; test: Activity against Mycobacterium tuberculosis H37Rv; type: functional
[5] = Tmax in female C57BL/6 mice administered with 300 mg/kg, po; type: ADME, organism-based; design: dose 300 mg/kg, route oral; conditions: C57BL/6, mouse, in vivo
How it was run: as §1, with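 “collected. […]” for “collected.”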

[6] = Half life in female C57BL/6 mice administered with 300 mg/kg, po; type: ADME, organism-based; design: dose 300 mg/kg, route oral; conditions: C57BL/6, mouse, in vivo; how it was run: as §1

Row | SMILES | MIC50 [4] | further results
1 | NNC(=O)c1ccncc1 [ISONIAZID] | – | Cmax [1]: > 38.4 µg/mL; bioavailability [2]: > 80%; Log10 cfu [3]: 3.88
2 | CN1CCN(c2cccc(NC(=O)c3ccc([N+](=O)[O-])o3)c2)CC1 | 12.5 µg/mL (≈ 37.8 µM) | –
3 | CN(C)c1ccc(CNC(=O)c2ccc([N+](=O)[O-])o2)cc1 | 0.1 µg/mL (≈ 0.346 µM) | Log10 cfu [3]: 7.46
4 | O=C(Nc1ccc(N2CCN(Cc3ccccc3)CC2)cc1)c1ccc([N+](=O)[O-])o1 | 0.8 µg/mL (≈ 1.97 µM) | –
5 | CN1CCN(/N=C\c2ccc(CNC(=O)c3ccc([N+](=O)[O-])o3)cc2)CC1 | 0.4 µg/mL (≈ 1.08 µM) | –
6 | O=C(Nc1ccc(N2CCOCC2)cc1)c1ccc([N+](=O)[O-])o1 | 3.13 µg/mL (≈ 9.86 µM) | –
7 | CN(C)c1ccc(CNC(=O)c2ccc([N+](=O)[O-])o2)cc1.Cl | – | Tmax [5]: 30 min
8 | O=C(NCc1ccc(N2CCOCC2)c(F)c1)c1ccc([N+](=O)[O-])o1 | 0.4 µg/mL (≈ 1.15 µM) | –
9 | CN1CCN(c2ccc(CNC(=O)c3ccc([N+](=O)[O-])o3)cc2F)CC1.Cl | – | Tmax [5]: 30 min
10 | O=C(NCc1cccc(N2CCC(Cc3ccccc3)CC2)c1)c1ccc([N+](=O)[O-])o1 | 1.56 µg/mL (≈ 3.72 µM) | –
11 | O=C(NCc1ccc(N2CCC(Cc3ccccc3)CC2)cc1)c1ccc([N+](=O)[O-])o1 | 0.8 µg/mL (≈ 1.91 µM) | –
12 | Cl.O=C(NCc1cccc(N2CCN(Cc3ccccc3)CC2)c1)c1ccc([N+](=O)[O-])o1 | – | Tmax [5]: 30 min; Cmax [1]: 1.64 µg/mL; half-life [6]: 78 min; bioavailability [2]: 21%
13 | O=C(NCc1ccc(N2CCOCC2)cc1)c1ccc([N+](=O)[O-])o1 | 0.2 µg/mL (≈ 0.604 µM) | Cmax [1]: 3 µg/mL; bioavailability [2]: 21%
14 | O=C(Nc1cccc(N2CCOCC2)c1)c1ccc([N+](=O)[O-])o1 | 3.13 µg/mL (≈ 9.86 µM) | –
15 | O=C(Nc1cccc(N2CCN(c3ccccn3)CC2)c1)c1ccc([N+](=O)[O-])o1 | 3.13 µg/mL (≈ 7.96 µM) | –
16 | O=C(NCc1ccc(N2CCN(Cc3ccccc3)CC2)cc1)c1ccc([N+](=O)[O-])o1 | 0.0125 µg/mL (≈ 0.0297 µM) | Log10 cfu [3]: 7.92
17 | CN1CCN(c2ccc(NC(=O)c3ccc([N+](=O)[O-])o3)cc2)CC1 | 12.5 µg/mL (≈ 37.8 µM) | –

Row | SMILES | MIC50 [4] | further results
18 | CN1CCN(c2cccc(CNC(=O)c3ccc([N+](=O)[O-])o3)c2)CC1 | 3.12 µg/mL (≈ 9.07 µM) | –
19 | O=C(NCc1ccc(N2CCN(CC3CC3)CC2)cc1)c1ccc([N+](=O)[O-])o1 | 0.05 µg/mL (≈ 0.13 µM) | –
20 | O=C(NCc1cccc(N2CCN(Cc3ccccc3)CC2)c1)c1ccc([N+](=O)[O-])o1 | 0.1 µg/mL (≈ 0.238 µM) | –
21 | CN1CCN(c2ccc(CNC(=O)c3ccc([N+](=O)[O-])o3)cc2)CC1 | 0.2 µg/mL (≈ 0.581 µM) | –
22 | O=C(NCc1ccc(N2CC[S+]([O-])CC2)cc1)c1ccc([N+](=O)[O-])o1 | 3.13 µg/mL (≈ 8.61 µM) | –
23 | O=C(NCc1ccc(N2CCN(Cc3ccccc3)CC2)c(F)c1)c1ccc([N+](=O)[O-])o1 | 0.025 µg/mL (≈ 0.057 µM) | Cmax [1]: 1.64 µg/mL; bioavailability [2]: 21%; Log10 cfu [3]: 7.65
24 | CN1CCN(c2ccc(CNC(=O)c3ccc([N+](=O)[O-])o3)cc2F)CC1 | 0.8 µg/mL (≈ 2.21 µM) | –
25 | O=C(NCc1ccc(N2CCSCC2)cc1)c1ccc([N+](=O)[O-])o1 | 0.1 µg/mL (≈ 0.288 µM) | Cmax [1]: 0.82 µg/mL; bioavailability [2]: 1%; Log10 cfu [3]: 7.53
26 | Cl.O=C(NCc1ccc(N2CCN(Cc3ccccc3)CC2)cc1)c1ccc([N+](=O)[O-])o1 | – | Tmax [5]: 30 min; Cmax [1]: 2.24 µg/mL; half-life [6]: 66 min; bioavailability [2]: > 80%
27 | O=C(Nc1ccc(N2CCC(Cc3ccccc3)CC2)cc1)c1ccc([N+](=O)[O-])o1 | 3.13 µg/mL (≈ 7.72 µM) | –
28 | O=C(NCc1ccc(N2CCC(Cc3ccccc3)CC2)c(F)c1)c1ccc([N+](=O)[O-])o1 | 0.2 µg/mL (≈ 0.457 µM) | –
29 | O=C(Nc1cccc(N2CCN(Cc3ccccc3)CC2)c1)c1ccc([N+](=O)[O-])o1 | 12.5 µg/mL (≈ 30.8 µM) | –
30 | Cl.O=C(NCc1ccc(N2CCN(CC3CC3)CC2)cc1)c1ccc([N+](=O)[O-])o1 | – | Tmax [5]: 30 min
31 | O=C(NCc1ccc(N2CCS(=O)(=O)CC2)cc1)c1ccc([N+](=O)[O-])o1 | 12.2 µg/mL (≈ 32.3 µM) | –
32 | O=C(Nc1ccc(N2CCN(c3ccccn3)CC2)cc1)c1ccc([N+](=O)[O-])o1 | 0.4 µg/mL (≈ 1.02 µM) | –
33 | O=C(Nc1cccc(N2CCC(Cc3ccccc3)CC2)c1)c1ccc([N+](=O)[O-])o1 | 12.5 µg/mL (≈ 30.8 µM) | –
34 | O=C(NCc1ccc(N2CCSCC2)c(F)c1)c1ccc([N+](=O)[O-])o1 | 0.8 µg/mL (≈ 2.19 µM) | –
